The values that follow come from ChEMBL document CHEMBL2424606, “Selective cytotoxicity, inhibition of cell cycle progression, and induction of apoptosis in human breast cancer cells by sesquiterpenoids from Inula lineariifolia Turcz” (Eur J Med Chem, 2013).

Assay [1] concerns MDA-MB-231. As to the kind of experiment: Cytotoxicity against human MDA-MB-231 cells assessed as growth inhibition after 72 hrs by MTT assay. The following applies: MDA-MB-231, 72 h. The class given is functional, cell-based. Summed up:
(§1)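 3×10³ cells/well exposed 72 h to compound at 0, 1, 5, 10, 25, 50 μM, DMSO as vehicle control. MTT (5 mg/mL solution) added for 2–4 h at 37°C. Formazan dissolved in DMSO, absorbance read at 570 nm. Viability is mean OD relative to DMSO wells. IC50 from three separate experiments.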

A further assay relates to MCF-10A. Put plainly: Cytotoxicity against human MCF10A cells assessed as growth inhibition after 72 hrs by MTT assay. The class given is cell-based. The gist of the method: as §1
Assay [2] has as its system MCF7. As to the kind of experiment: Cytotoxicity against human MCF7 cells assessed as growth inhibition after 72 hrs by MTT assay. The class given is functional, cell-based. The settings on record: MCF7, 72 h. The gist of the method:
as §1

Assay [3] concerns MDA-MB-231. As to the kind of experiment: Induction of apoptosis in human MDA-MB-231 cells after 48 hrs by annexin V-FITC/propidium iodide staining-based flow cytometric analysis. Type of assay: functional, cell-based. The gist of the method: (§2)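 Treatment of 2–3×10⁵ cells with compound at 0, 1 or 5 μM for 48 h. Media plus cells collected, washed in serum-free medium, resuspended in Annexin V binding buffer. Stained with annexin V-FITC and propidium iodide 15 min in the dark at room temperature, then flow cytometry. Early (annexin only) and late (annexin+PI) apoptotic cells counted. Apoptotic index vs untreated cells. Means ± S.D., Student's t-test vs DMSO control.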

The test system of assay [4] is MDA-MB-231. As to the kind of experiment: Cell cycle arrest in human MDA-MB-231 cells assessed as accumulation at S phase after 24 hrs by propidium iodide staining-based flow cytometric analysis. Type of assay: functional. The gist of the method: (§3)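 Cells (2–3×10⁵) exposed to test compound at 0, 1 or 2.5 μM for 24 h. Trypsinized, PBS-washed, fixed in 95% ethanol at 4 °C overnight, RNAse-treated, propidium iodide-stained. DNA content measured by flow cytometry for phase distribution.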

In assay [5] the test system is MDA-MB-231. Put plainly: Cell cycle arrest in human MDA-MB-231 cells assessed as accumulation at S phase at 2.5 uM after 24 hrs by propidium iodide staining-based flow cytometric analysis. Type of assay: functional. The gist of the method: as §3
Assay [6] has as its system MCF7. Put plainly: Cell cycle arrest in human MCF7 cells assessed as accumulation at G2/M phase after 24 hrs by propidium iodide staining-based flow cytometric analysis. Type of assay: functional. The gist of the method: as §3
A general note: Flow cytometry measures light scatter and fluorescence of single cells or particles in a stream.

Assay [7] relates to MCF7. As to the kind of experiment: Cell cycle arrest in human MCF7 cells assessed as accumulation at G2/M phase at 2.5 uM after 24 hrs by propidium iodide staining-based flow cytometric analysis. The class given is functional. Summed up: as §3
The subject of assay [8] is MCF7. As to the kind of experiment: Induction of apoptosis in human MCF7 cells after 48 hrs by annexin V-FITC/propidium iodide staining-based flow cytometric analysis. The class given is functional, cell-based. Summed up: as §2
The subject of assay [9] is MCF7. Put plainly: Induction of apoptosis in human MCF7 cells assessed as apoptotic index at 5 uM after 48 hrs by annexin V-FITC/propidium iodide staining-based flow cytometric analysis relative to control. The class given is functional. Summed up: as §2
The subject of assay [10] is MDA-MB-231. As to the kind of experiment: Induction of apoptosis in human MDA-MB-231 cells assessed as apoptotic index at 5 uM after 48 hrs by annexin V-FITC/propidium iodide staining-based flow cytometric analysis relative to control. The class given is functional. The gist of the method: as §2
Assay [11] deals with MDA-MB-231. Put plainly: Cell cycle arrest in human MDA-MB-231 cells assessed as accumulation at G2/M phase at 2.5 uM after 24 hrs by propidium iodide staining-based flow cytometric analysis. Type of assay: functional. The gist of the method: as §3
Assay [12] concerns MDA-MB-231. As to the kind of experiment: Cell cycle arrest in human MDA-MB-231 cells assessed as accumulation at G2/M phase after 24 hrs by propidium iodide staining-based flow cytometric analysis. The class given is functional. The gist of the method: as §3

Active and inactive are the calls of the source. The rule behind the calls is not given here.

With `C=C1C(=O)O[C@H]2C[C@H](C)[C@@]34C[C@@]5(C(=O)O[C@H]6C=C(C)[C@H]7[C@@H](OC(C)=O)C[C@@](C)(O)[C@@H]7C[C@@H]65)[C@@H](C(C)=C3C[C@H]12)[C@@H]4O`, the figures for the IC50 in the assay on MDA-MB-231 [1], in the assay with MCF-10A and in the assay on MCF7 [2] were 16.5 µM, over 50 µM and 7.8 µM, respectively.
Taken in the same sequence, the figures for `C=C1C(=O)O[C@@H]2CC(C)=C3[C@@H](C[C@H]12)[C@](C)(O)C[C@@H]3O` were over 50 µM, over 50 µM and over 50 µM.
As to `C=C1C(=O)O[C@@H]2CC(C)=C3[C@@H](OC(C)=O)C[C@@](C)(O)[C@@H]3[C@@H](O)[C@H]12`, the IC50 in the assay on MDA-MB-231 [1], in the assay on MCF-10A and in the assay on MCF7 [2] was over 50 µM in each case.
With `CC(=O)O[C@H]1C(=O)[C@@]2(C)[C@H]([C@H](OC(=O)c3ccccc3)[C@]3(O)C[C@H](OC(=O)[C@H](O)[C@@H](NC(=O)c4ccccc4)c4ccccc4)C(C)=C1C3(C)C)[C@]1(OC(C)=O)CO[C@@H]1C[C@@H]2O` [PACLITAXEL], the IC50 with MDA-MB-231 [1] was found to be 0.087 µM; in the assay on MCF-10A, 0.427 µM; with MCF7 [2], 0.0752 µM.
The matching figures for `C=C1C(=O)O[C@H]2C[C@H](C)[C@@]34C[C@@]5(C(=O)O[C@H]6/C=C(\C)CC/C=C(\CO)C[C@H](O)[C@@H]65)[C@@H](C(C)=C3C[C@H]12)[C@@H]4OC(C)=O`: 5.7 µM, 26.4 µM and 3.7 µM.
Taken in the same sequence, the figures for `C=C1C(=O)O[C@@H]2/C=C(\C)CC/C=C(\CO)C[C@@H](O)[C@@H]12` [DEACETYLOVATIFOLIN] were 13.8 µM, 45.7 µM and 6.9 µM.
For the compound `C=C1C(=O)O[C@H]2C=C(C)[C@@H]3[C@@H]([C@@H](O)[C@H]12)[C@](C)(O)C[C@@H]3OC(C)=O`, the IC50 with MDA-MB-231 [1] was 11.4 µM; in the assay on MCF-10A it was over 50 µM; in the assay on MCF7 [2] it was 6.2 µM.
Taken in the same sequence, the figures for `C=C1C(=O)O[C@H]2C[C@H](C)[C@@]34C[C@@]5(C(=O)O[C@H]6C=C(C)[C@H]7[C@@H](OC(C)=O)C[C@@](C)(O)[C@@H]7C[C@@H]65)[C@@H](C(C)=C3C[C@H]12)[C@@H]4OC(C)=O` were 10.7 µM, over 50 µM and 3.4 µM.
The matching figures for `C[C@@H]1C2=C[C@H]3[C@@H](C[C@@]2(C)CC[C@@H]1O)OC(=O)[C@@H]3C`: over 50 µM, over 50 µM and over 50 µM.
The matching figures for `C=C1C(=O)O[C@@H]2CC(C)=C3[C@@H](OC(C)=O)C[C@@](C)(O)[C@@H]3C[C@H]12` [INUCHINENOLIDE B]: 25.8 µM, over 50 µM and 15.5 µM.
Consider `C=C1C[C@@H]2OC(=O)C(=C)[C@H]2C[C@@H]2[C@@H]1[C@@H](O)C[C@@]2(C)O`, for which the figures for the IC50 in the assay on MDA-MB-231 [1], in the assay on MCF-10A and with MCF7 [2] were 21.1 µM, over 50 µM and 13.7 µM, respectively.
The matching figures for `C=C1C(=O)O[C@H]2C[C@H](C)[C@H]3[C@@H](O)C[C@@](C)(O)[C@@]34O[C@H]4[C@H]12`: over 50 µM, over 50 µM and over 50 µM.
As to `C=C1C(=O)O[C@H]2C[C@@H](C)[C@@H]3C=CC(=O)[C@@]3(C)[C@@H](OC(C)=O)[C@H]12` [BIGELOVIN], the figures for the IC50 in the assay with MDA-MB-231 [1], with MCF-10A and with MCF7 [2] were 2.3 µM, 26 µM and 2.1 µM, respectively.
As for `CC(=O)O[C@H]1C=C(CCO)[C@@H](C)C[C@H]2OC(=O)[C@@H](C)[C@@H]12`, the IC50 with MDA-MB-231 [1], with MCF-10A and in the assay on MCF7 [2] was over 50 µM in each case.
As to `C=C1C(=O)O[C@@H]2C[C@H](C)[C@@H]3[C@@H](OC(C)=O)C[C@H](O)[C@@]3(C)C[C@H]12`, the IC50 with MDA-MB-231 [1] is 12.9 µM; in the assay on MCF-10A it was over 50 µM; in the assay on MCF7 [2], 6.7 µM.
On to `C=C1C(=O)O[C@H]2C[C@H](C)[C@@]34C[C@@]5(C(=O)O[C@H]6C[C@@H](C)[C@@H]7[C@@H](OC(C)=O)C[C@H](O)[C@@]7(C)C[C@@H]65)[C@@H](C(C)=C3C[C@H]12)[C@@H]4O`, for which the Activity result in the assay on MDA-MB-231 [3], with MDA-MB-231 [4], in the assay with MCF7 [6], with MCF7 [8] and with MDA-MB-231 [12] was “Dose-dependent effect” in each case. Moreover, the IC50 with MDA-MB-231 [1] was determined as 2.8 µM; in the assay on MCF-10A, 27.9 µM; in the assay on MCF7 [2] it was 1.6 µM. In addition, the result with MDA-MB-231 [5], with MCF7 [7] and in the assay with MDA-MB-231 [11] was Active. For the same compound, the “fold change (FC)” value with MCF7 [9] turned out to be 7.6; in the assay on MDA-MB-231 [10], 14.2.

The term IC50 denotes the point on the concentration scale where inhibition reaches its midpoint.
